Values after ≈ are worked out from the molar mass of the structure shown. “Also recorded” adds a separate entry of the source. Like-named read-outs stand apart in the source and are kept apart here.
Legend:
[1] = system: Hep-G2 (Human hepatocellular carcinoma); experiment: MTT cytotoxic assay, Hep-G2; assay type: cell-based; settings: for IC50: Homo sapiens, HepG2, 36 h, read-out: IC50 Hep-G2
[2] = system: MCF-7 (Human breast adenocarcinoma); experiment: MTT cytotoxic assay, MCF-7; assay type: cell-based; settings: for IC50: Homo sapiens, MCF7, 36 h, read-out: IC50 MCF-7
[3] = molecular target: α-glucosidase from Saccharomyces cerevisiae; experiment: Alpha-glucosidase inhibitory assay; assay type: biochemical; settings: for α-glucosidase inhibition rate: concentration of 400 µg/mL; for IC50: read-out: IC50 α-glucosidase, µM equivalent, converted from µg/mL
[4] = system: Vero cells (monkey kidney epithelial cells); experiment: MTT cytotoxic assay, Vero cells; assay type: cell-based; settings: for IC50 Vero: MTT; for IC50: Primates, Vero
[5] = system: NO production in LPS-stimulated RAW 264.7 macrophages; experiment: Nitrite; assay type: cell-based, murine
How it was run: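 RAW 264.7 cells were seeded at 2x10^5 per well and grown to about 70% confluence, then serum-starved in 1% FBS medium. Test compound was given at non-cytotoxic concentrations for 24 h at 37 °C, then cells were stimulated with 1 µg/mL LPS for 24 h. Supernatant nitrite was measured with Griess reagent (30 °C, 20 min) at 550 nm against a sodium nitrite standard curve. Runs were in triplicate, and IC50 came from inhibition-concentration plots.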

[6] = molecular target: T1, porcine pancreatic lipase (Type II) (Sus scrofa, UniProt P00591); experiment: Lipase inhibitory assay; assay type: biochemical; settings: for inhibition at 125 µg/mL / inhibition at 250 µg/mL / inhibition at 500 µg/mL: read-out: Enzyme inhibition (pancreatic lipase)
T1 sequence (P00591 1-450): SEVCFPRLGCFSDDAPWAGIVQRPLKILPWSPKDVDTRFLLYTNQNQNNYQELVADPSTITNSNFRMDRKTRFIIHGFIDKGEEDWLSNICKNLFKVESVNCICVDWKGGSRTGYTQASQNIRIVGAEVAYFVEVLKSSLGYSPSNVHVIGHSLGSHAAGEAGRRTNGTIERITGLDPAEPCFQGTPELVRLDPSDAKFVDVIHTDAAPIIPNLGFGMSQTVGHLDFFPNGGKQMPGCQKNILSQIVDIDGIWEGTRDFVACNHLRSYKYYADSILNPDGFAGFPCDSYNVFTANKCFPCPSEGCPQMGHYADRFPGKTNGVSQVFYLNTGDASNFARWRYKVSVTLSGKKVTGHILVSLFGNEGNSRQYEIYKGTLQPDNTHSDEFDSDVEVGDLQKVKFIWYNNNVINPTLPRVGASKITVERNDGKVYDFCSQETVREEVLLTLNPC
How it was run: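 Porcine pancreatic lipase (Type II, 0.1 mg) was mixed with 6.66 μM p-nitrophenyl palmitate in ethanol/acetonitrile (2:1, v/v) and test compound in 0.061 M Tris-HCl, pH 8.5. The mixture was incubated at 37 °C for 25 min, stopped with ethanol, and substrate hydrolysis read at 405 nm. Runs were in triplicate. IC50 was estimated from inhibition-versus-concentration plots.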

[7] = system: A549 (Human lung carcinoma); experiment: MTT cytotoxic assay, A549; assay type: cell-based; settings: for IC50: Homo sapiens, A549, 36 h, read-out: IC50 A549
RAW 264.7 macrophages = experiment: MTT cell viability of RAW 264.7 macrophages; assay type: cell-based, murine
How it was run: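 RAW 264.7 cells were kept in DMEM with 10% FBS and penicillin/streptomycin at 37 °C, 5% CO2. Exponential-phase cells (5x10^4 per well) were exposed to serially diluted test compound (50-25-12.5-6.25 µg/mL) plus 1 µg/mL LPS for 36 h. MTT (0.5 mg/mL) was then added for 4 h at 37 °C. Formazan was dissolved in DMSO and read at 570 nm. Runs were in triplicate.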

[8] = 36 h, read-out: IC50 Vero, MTT, 36 h
[9] = read-out: IC50 Vero, μM equivalent, converted from µg/mL
[10] = Mus musculus, RAW264.7, read-out: NO inhibition

| SMILES | IC50 [1] [µg/mL] | IC50 [2] [µg/mL] | IC50 α-glucosidase [3] [µg/mL] | α-glucosidase inhibition rate [3] | IC50 [3] [µM] | IC50 Vero ([4]; 36 h) | IC50 [4, 8] [µg/mL] | IC50 [4, 9] [µM] | inhibition at 1 µg/mL [5, 10] [%] | inhibition at 5 µg/mL [5, 10] [%] | inhibition at 25 µg/mL [5, 10] [%] | IC50 [6] [µM] | inhibition at 125 µg/mL [6] [%] | inhibition at 250 µg/mL [6] [%] | inhibition at 500 µg/mL [6] [%] | IC50 [7] [µg/mL] | Cell survival (RAW 264.7 macrophages; test concentration 1 µg/mL) [%] | Cell survival (RAW 264.7 macrophages; test concentration 5 µg/mL) [%] | Cell survival (RAW 264.7 macrophages; test concentration 25 µg/mL) [%] | Cell survival (RAW 264.7 macrophages; test concentration 50 µg/mL) [%] | further results |
| --- | --- | --- | --- | --- | --- | --- | --- | --- | --- | --- | --- | --- | --- | --- | --- | --- | --- | --- | --- | --- | --- |
| CC(C)[C@@H](C)/C=C/[C@@H](C)[C@H]1CCC2=C3C=C[C@@]4(O)C[C@@H](O)CC[C@]4(C)[C@H]3CC[C@@]21C [Compound (3), (3β,5α,22E)-ergosta-6,8(14),22-triene-3,5-diol] | 2.89 (≈ 7 µM) | 16.5 (≈ 39.9 µM) | 25.81 (≈ 62.5 µM) | greater than 50% | 60 | 18.40 µg/mL (≈ 44.6 µM) | 10.4 | 24.2 | 32.8 ± 0.73 | 55.2 ± 1.2 | 71.4 ± 1.38 | > 1210 | 1.29 ± 1.11 | 12.1 ± 0.95 | 23.8 ± 2.31 | 18.5 (≈ 44.9 µM) | 93.19 ± 0.49 | 93.86 ± 1.33 | 82.31 ± 0.78 | 1.70 ± 0.27 | – |
| CC(C)[C@@H](C)/C=C/[C@@H](C)[C@H]1CC[C@@H]2[C@]1(C)CC[C@H]1[C@]23C=C[C@]2(C[C@@H](O)CC[C@]12C)OO3 [Compound (2), ergosterol peroxide] | 16.2 (≈ 37.8 µM) | 27.1 (≈ 63.2 µM) | 21.89 (≈ 51.1 µM) | greater than 50% | 51.1 | 14.93 µg/mL (≈ 34.8 µM) | – | 11.5 | 28 ± 0.84 | 56.7 ± 1.29 | 81.4 ± 1.35 | > 1170 | 2.54 ± 1.6 | 11.7 ± 2.13 | 25.9 ± 1.24 | 22.5 (≈ 52.4 µM) | 98.08 ± 1.26 | 83.99 ± 1.05 | 60.87 ± 2.21 | 2.18 ± 0.68 | – |
| CC(C)[C@@H](C)/C=C/[C@@H](C)[C@H]1CC[C@H]2C3=C[C@@H](O)[C@@]4(O)C[C@@H](O)CC[C@]4(C)[C@H]3CC[C@]12C [Compound (1), cerevisterol] | > 50 | > 50 | – | 12.69 ± 1.06% | – | did not show any cytotoxicity | > 50 | – | 14.4 ± 1.5 | 30.9 ± 1.04 | 48.8 ± 1.43 | – | – | – | 0 | > 50 | 98.05 ± 0.67 | 97.69 ± 1.20 | 96.78 ± 0.63 | 98.40 ± 1.73 | IC50 Hep-G2 ([1]; MTT, 36 h): no significant effect; also recorded: did not show any cytotoxicity; IC50 MCF-7 ([2]; MTT, 36 h): no significant effect; also recorded: did not show any cytotoxicity; inhibition at 50 µg/mL [5, 10]: 54.2 ± 1.27%; IC50 A549 ([7]; MTT, 36 h): no significant effect; also recorded: did not show any cytotoxicity |
| Cc1c2ccncc2c(C)c2c1[nH]c1ccccc12 [Ellipticine, reference compound] | 1.26 (≈ 5.12 µM) | 2.69 (≈ 10.9 µM) | – | – | – | – | 8.61 | – | – | – | – | – | – | – | – | 1.38 (≈ 5.6 µM) | – | – | – | – | – |
| COc1cc(O)cc(O)c1C(=O)/C=C/c1ccccc1 [Cardamonin, reference compound] | – | – | – | – | – | – | – | – | – | – | – | – | – | – | – | – | – | – | – | – | NO half-maximal inhibitory concentration (IC50) ([5]; LPS-stimulated RAW 264.7): 0.62 µg/mL; NO inhibition ([5]; test concentration 0.81 µg/mL (3 µM), LPS 1 µg/mL): 86.93 ± 0.96%; Cell survival (RAW 264.7 macrophages; test concentration 0.81 µg/mL (3 µM)): 71.80 ± 0.51% |
